Assays:
[1] = molecular target: T1, Cathepsin K (Homo sapiens, UniProt P43235); experiment: Inhibition of recombinant human cathepsin K
T1 sequence (P43235 whole entry): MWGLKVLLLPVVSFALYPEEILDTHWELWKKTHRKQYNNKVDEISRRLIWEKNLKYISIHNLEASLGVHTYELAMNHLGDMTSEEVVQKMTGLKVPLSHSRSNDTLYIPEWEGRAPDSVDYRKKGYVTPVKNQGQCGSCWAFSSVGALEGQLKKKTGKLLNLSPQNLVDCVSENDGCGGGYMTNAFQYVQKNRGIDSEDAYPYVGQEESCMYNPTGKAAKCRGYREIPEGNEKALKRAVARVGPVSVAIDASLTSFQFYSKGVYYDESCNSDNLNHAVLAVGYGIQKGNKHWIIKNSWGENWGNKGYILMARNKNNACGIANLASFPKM

[2] = molecular target: Procathepsin L (Homo sapiens, UniProt P07711); experiment: Inhibition of recombinant human cathepsin L
Procathepsin L, sequence (P07711 whole entry): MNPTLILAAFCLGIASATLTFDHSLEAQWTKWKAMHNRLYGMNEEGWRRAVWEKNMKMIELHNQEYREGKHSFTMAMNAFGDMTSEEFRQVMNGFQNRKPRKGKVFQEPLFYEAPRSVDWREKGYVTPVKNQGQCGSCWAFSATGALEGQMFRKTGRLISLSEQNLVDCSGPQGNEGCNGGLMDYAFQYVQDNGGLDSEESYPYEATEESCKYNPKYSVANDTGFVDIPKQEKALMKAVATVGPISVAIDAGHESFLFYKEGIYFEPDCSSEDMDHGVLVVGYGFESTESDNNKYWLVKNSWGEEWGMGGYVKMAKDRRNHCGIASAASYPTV

[3] = molecular target: Cathepsin S (Homo sapiens, UniProt P25774); experiment: Inhibition of recombinant human cathepsin S
Cathepsin S, sequence (P25774 whole entry): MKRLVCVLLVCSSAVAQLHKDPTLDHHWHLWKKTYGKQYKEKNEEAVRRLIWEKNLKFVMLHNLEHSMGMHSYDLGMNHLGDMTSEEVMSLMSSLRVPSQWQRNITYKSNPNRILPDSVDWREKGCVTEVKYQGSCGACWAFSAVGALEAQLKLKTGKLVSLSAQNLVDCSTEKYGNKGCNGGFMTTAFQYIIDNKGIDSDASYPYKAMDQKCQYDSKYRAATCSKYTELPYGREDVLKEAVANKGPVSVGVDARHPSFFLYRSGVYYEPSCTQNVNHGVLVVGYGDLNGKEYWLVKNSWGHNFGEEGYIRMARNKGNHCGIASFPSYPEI

[4] = Clearance in rat; type: ADME, organism-based; settings: in vivo
Outline: (§1)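 Cassette dosing of six compounds to conscious, fed, permanently cannulated rats. IV bolus of 1 mg kg^-1 in N-methyl-2-pyrrolidone/PEG200 (30:70, v/v). Oral dose of 3 mg kg^-1, dissolved or suspended with sonication in 1% tartaric acid plus 1% carboxymethyl cellulose in water. Same animals received both routes, with a 48 h washout between them. Femoral arterial blood sampled over 24 h. Plasma extracted by acetonitrile precipitation and parent drug quantified by HPLC/MS.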

[5] = Volume of distribution in rat; type: ADME, organism-based; settings: in vivo, read-out: Vss; outline: as §1
[6] = Terminal half life in rat; type: ADME, organism-based; settings: in vivo; outline: as §1
[7] = tested on: Rattus norvegicus; experiment: Cmax in rat at 3 mg/kg, po normalized to 1 mg/kg; type: ADME, organism-based; set-up: dose 3 mg/kg, route oral; settings: in vivo; outline: as §1
[8] = Oral bioavailability in rat; type: ADME, organism-based; settings: in vivo; outline: as §1

IC50 [1] [nM] | IC50 [2] [nM] | IC50 [3] [nM] | clearance [4] [mL/min/kg] | Vd [5] [L/kg] | half-life [6] [h] | Cmax [7] [nM] | bioavailability [8] [%] | SMILES
24 | 110 | 130 | 396 | 4.3 | 0.2 | 11.3 | 4.6 | Cc1nc[nH]c1CC(=O)N[C@@H](CC(C)C)C(=O)N[C@H](C#N)COCc1ccccc1
63 | 1100 | 700 |  |  |  |  |  | COc1ccc(C[C@@H](C#N)NC(=O)[C@H](CC(C)C)NC(=O)OCc2ccccc2)cc1
< 1 | 154 | 29 |  |  |  |  |  | CC(C)C[C@H](NC(=O)c1cc2ccccc2[nH]1)C(=O)N[C@H](C#N)COCc1ccccc1
240 | 2800 | 900 |  |  |  |  |  | CC(C)C[C@H](NC(=O)OCc1ccccc1)C(=O)N[C@H](C#N)COC(C)(C)C
 | 660 | 240 |  |  |  |  |  | Cc1nccn1CC(=O)N[C@@H](CC(C)C)C(=O)N[C@H](C#N)COCc1ccccc1
9 | 1700 | 969 | 45 | 4.6 | 2.2 | 44.3 | 26.4 | CC(C)C[C@H](NC(=O)OCc1ccccc1)C(=O)N[C@H](C#N)COCc1ccccc1
120 | 7700 | 2300 |  |  |  |  |  | Cc1cccc(C[C@@H](C#N)NC(=O)[C@H](CC(C)C)NC(=O)OCc2ccccc2)c1
43 | 8000 | > 10000 |  |  |  |  |  | CC(C)C[C@H](NC(=O)OCc1ccccc1)C(=O)N[C@H](C#N)Cc1ccc(C(F)(F)F)cc1
< 1 | 83 | 47 | 82 | 7.7 | 1.4 | 51.1 | 30.1 | CC(C)C[C@H](NC(=O)c1cc2ccccc2n1C)C(=O)N[C@H](C#N)COCc1ccccc1
> 1000 | > 10000 | > 10000 |  |  |  |  |  | CC(C)C[C@H](NC(=O)OCc1ccccc1)C(=O)N[C@H](C#N)Cc1ccc(OCc2ccccc2)cc1
430 | 190 | 41 |  |  |  |  |  | CC(C)C[C@H](NC(=O)C(C)(C)Nc1ccc(Cl)cc1)C(=O)N[C@H](C#N)COCc1ccccc1
48 | 9900 | > 10000 |  |  |  |  |  | Cc1ccc(C[C@@H](C#N)NC(=O)[C@H](CC(C)C)NC(=O)OCc2ccccc2)cc1
83 | 1200 | 140 |  |  |  |  |  | CC(C)C[C@H](NC(=O)CN1CCC(c2ccccc2)CC1)C(=O)N[C@H](C#N)COCc1ccccc1
9 | 330 | 180 | 320 | 18 | 1 | 2.5 | 3.5 | CC(C)C[C@H](NC(=O)CN1CCN(c2ccncc2)CC1)C(=O)N[C@H](C#N)COCc1ccccc1
< 1 | < 30 | 52 | 141 | 13.6 | 3.1 | 3.5 | 10.1 | CC(C)C[C@H](NC(=O)C(C)(C)Oc1ccc(Cl)cc1)C(=O)N[C@H](C#N)COCc1ccccc1
398 | 1400 | > 10000 |  |  |  |  |  | CC(C)C[C@H](NC(=O)OCc1ccccc1)C(=O)N[C@H](C#N)Cc1ccc(OC(C)(C)C)cc1
